Consider three compounds from ChEMBL document CHEMBL4350999, “Enhanced tumor retention of NTSR1-targeted agents by employing a hydrophilic cysteine cathepsin inhibitor” (Eur J Med Chem, 2019).

Activity calls are given as the source filed them. No cut-off for these calls is given here.

A short description of data set [1]: Stability of 177Lu labelled compound in human serum assessed as parent compound remaining at 37 degC after 1 hr RP-HPLC analysis. The data set is classed as ADME, cell-free. To be noted: read-out: Stability. The essentials:
(§1)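 Radioconjugate (1.5 mCi, 55.5 MBq) was incubated in 300 μL human serum at 37 °C. At 1, 3 and 24 h, acetonitrile was added and samples were spun at 12,000×g for 5 min. Supernatant was dried under nitrogen, reconstituted in water and analyzed by radio-HPLC.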

A short description of data set [2]: Drug internalization in cytoplasm of human HT-29 cells within 2 hrs using Eu labelled compound by lysotracker green staining confocal microscopic analysis. The data set is classed as ADME, subcellular. To be noted: ht-29, 2 h. The method, boiled down:
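HT-29 cells (1.25 × 10^5/well) incubated 2 h at 37 °C with natEu conjugate (5 μM), with or without N1 (20 μM). Lysotracker Green (100 nM) added for 1 h; cells washed, formaldehyde-fixed and imaged confocally at 405/488 nm excitation. Mean pixel intensity normalized to cell count.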

A short description of data set [3]: Stability of 177Lu labelled compound in human serum assessed as parent compound remaining at 37 degC after 24 hrs by RP-HPLC analysis. The data set is classed as ADME, cell-free. The conditions noted are these: read-out: Stability. The essentials:
as §1

Data set [4] addresses T1, Procathepsin L (Homo sapiens, UniProt P07711). The experiment in a line: Binding affinity to human liver cathepsin L assessed as protein-conjugate adduct formation incubated for 30 mins using 177Lu labelled compound by SDS-PAGE analysis. The method, boiled down: (§2)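 Purified human liver CatB or CatL (3 nM) in 50 mM sodium acetate/1 mM EDTA pH 5.0 incubated 30 min with 177Lu conjugate (500,000 cpm) in Tris/MgCl2/DTT buffer pH 5.5, alone or with E-64 (10 μM) or N1 (20 μM). Mixtures heated 85 °C 2 min, run on 16% tris-glycine gel at 110 V for 90 min, and read by phosphor autoradiography.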

Data set [5] in a line: Drug internalization in human HT-29 cells assessed as efflux fraction measured at 2 hrs using 177Lu labelled compound by gamma counter method. The data set is classed as ADME, cell-based. To be noted: ht-29, 2 h. The method, boiled down: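 HT-29 cells (~1 × 10^6) loaded 2 h at 37 °C with 177Lu conjugate (100,000 cpm), washed, then given fresh medium. Medium collected and replaced at 1, 2, 4, 8, 24 h and gamma-counted; cells lysed in 10% SDS at 24 h. Efflux expressed as % of total internalized activity (effluxed + cell-retained); n = 3.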

The target in data set [6] is Cathepsin B (Homo sapiens, UniProt P07858). The experiment in a line: Binding affinity to human liver cathepsin B assessed as protein-conjugate adduct formation incubated for 30 mins using 177Lu labelled compound by SDS-PAGE analysis. The method, boiled down:
as §2

Data set [7] can be described thus: Drug retention in kidney of mouse xenografted with human HT-29 cells assessed as tissue-conjugate adduct formation at 29.6 MBq measured after 72 hrs using 177Lu labelled compound by SDS-PAGE analysis. The data set is classed as ADME, tissue-based. To be noted: in vivo. The essentials: (§3)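 HT-29 xenograft mice given 800 μCi (29.6 MBq) 177Lu conjugate i.v. and killed at 72 h. Tumor, liver and kidney homogenized in RIPA with protease inhibitor and supernatants run on SDS-PAGE autoradiography. Other supernatant aliquots filtered through 10 kDa MWCO devices to give the % macromolecule-associated radioactivity; n = 3.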
In general terms: In xenograft studies the graft and the host belong to different species.

Data set [8] deals with T1, Procathepsin L. Put plainly: Binding affinity to cathepsin L in human HT-29 cells assessed as intracellular adduct formation at 0.74 MBq incubated for 4 hrs using 177Lu labelled compound by SDS-PAGE analysis. The data set is classed as cell-based. On the set-up: dose or concentration left out as unconfirmed. The method, boiled down:
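HT-29 cells (1 × 10^6/well) incubated 4 h at 37 °C with 177Lu conjugate (20 μCi, 0.74 MBq) in 1 mL medium, with or without E-64 (10 μM) or NTSR1 peptide N1 (20 μM). Cells washed and refed; at set times cells pooled, RIPA-lysed with protease inhibitor. Lysates heated 85 °C 2 min, run on 16% tris-glycine SDS-PAGE, and phosphor autoradiography taken after 72 h exposure.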

Data set [9] in a line: Drug retention in liver of mouse xenografted with human HT-29 cells assessed as tissue-conjugate adduct formation at 29.6 MBq measured after 72 hrs using 177Lu labelled compound by SDS-PAGE analysis. The conditions noted are these: in vivo. The data set is classed as ADME, tissue-based. The essentials: as §3
Data set [10] is described as follows: Stability of 177Lu labelled compound in human serum assessed as parent compound remaining at 37 degC after 3 hrs by RP-HPLC analysis. The data set is classed as ADME, cell-free. The conditions noted are these: read-out: Stability. The essentials:
as §1

The nature of data set [11]: Ratio of drug uptake in SCID mouse xenograted with human HT-29 cells assessed as tumour retention to drug uptake in spleen of SCID mouse xenografted with human HT-29 cells measured after 4 hrs using 177Lu labelled compound. The data set is classed as ADME, tissue-based, Tumor/Spleen. The method, boiled down: (§4)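 Female SCID mice (5 weeks old) received s.c. flank HT-29 cells (5 × 10^6 in Matrigel). At ~80 mm3, two weeks later, mice were randomized and given 10 μCi (0.37 MBq) of purified 177Lu conjugate i.v. by tail vein. Mice were killed at 4, 24 or 72 h. Tissues were weighed and gamma counted as %ID/g, mean ± SD, n = 5. Tumor-to-tissue ratios were calculated.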

Data set [12] is described as follows: Ratio of drug uptake in SCID mouse xenograted with human HT-29 cells assessed as tumour retention to drug uptake in small intestine of SCID mouse xenografted with human HT-29 cells measured after 24 hrs using 177Lu labelled compound. The data set is classed as ADME, tissue-based, Tumor/Small intestine. The method, boiled down: as §4
A short description of data set [13]: Ratio of drug uptake in SCID mouse xenograted with human HT-29 cells assessed as tumour retention to drug uptake in blood of SCID mouse xenografted with human HT-29 cells measured after 4 hrs using 177Lu labelled compound. The data set is classed as ADME, tissue-based, Tumor/Blood. The essentials:
as §4

Data set [14] is described as follows: Ratio of drug uptake in SCID mouse xenograted with human HT-29 cells assessed as tumour retention to drug uptake in muscle of SCID mouse xenografted with human HT-29 cells measured after 72 hrs using 177Lu labelled compound. The data set is classed as ADME, tissue-based, Tumor/Muscle. The method, boiled down: as §4
Data set [15] can be described thus: Ratio of drug uptake in SCID mouse xenograted with human HT-29 cells assessed as tumour retention to drug uptake in liver of SCID mouse xenografted with human HT-29 cells measured after 72 hrs using 177Lu labelled compound. The data set is classed as ADME, tissue-based, Tumor/Liver. The method, boiled down: as §4
Data set [16] in a line: Ratio of drug uptake in SCID mouse xenograted with human HT-29 cells assessed as tumour retention to drug uptake in kidney of SCID mouse xenografted with human HT-29 cells measured after 24 hrs using 177Lu labelled compound. The data set is classed as ADME, tissue-based, Tumor/Kidney. The method, boiled down: as §4
The nature of data set [17]: Ratio of drug uptake in SCID mouse xenograted with human HT-29 cells assessed as tumour retention to drug uptake in lung of SCID mouse xenografted with human HT-29 cells measured after 24 hrs using 177Lu labelled compound. The data set is classed as ADME, tissue-based, Tumor/Lung. The essentials: as §4
Data set [18] is described as follows: Ratio of drug uptake in SCID mouse xenograted with human HT-29 cells assessed as tumour retention to drug uptake in lung of SCID mouse xenografted with human HT-29 cells measured after 72 hrs using 177Lu labelled compound. The data set is classed as ADME, tissue-based, Tumor/Lung. The method, boiled down: as §4
Data set [19] can be described thus: Ratio of drug uptake in SCID mouse xenograted with human HT-29 cells assessed as tumour retention to drug uptake in large intestine of SCID mouse xenografted with human HT-29 cells measured after 72 hrs using 177Lu labelled compound. The data set is classed as ADME, tissue-based, Tumor/Large intestine. The method, boiled down: as §4
Data set [20] can be described thus: Ratio of drug uptake in SCID mouse xenograted with human HT-29 cells assessed as tumour retention to drug uptake in kidney of SCID mouse xenografted with human HT-29 cells measured after 72 hrs using 177Lu labelled compound. The data set is classed as ADME, tissue-based, Tumor/Kidney. The method, boiled down: as §4
Data set [21] in a line: Ratio of drug uptake in SCID mouse xenograted with human HT-29 cells assessed as tumour retention to drug uptake in pancreas of SCID mouse xenografted with human HT-29 cells measured after 4 hrs using 177Lu labelled compound. The data set is classed as ADME, tissue-based, Tumor/Pancreas. The method, boiled down:
as §4

T1 sequence (P07711 114-333 limits assumed): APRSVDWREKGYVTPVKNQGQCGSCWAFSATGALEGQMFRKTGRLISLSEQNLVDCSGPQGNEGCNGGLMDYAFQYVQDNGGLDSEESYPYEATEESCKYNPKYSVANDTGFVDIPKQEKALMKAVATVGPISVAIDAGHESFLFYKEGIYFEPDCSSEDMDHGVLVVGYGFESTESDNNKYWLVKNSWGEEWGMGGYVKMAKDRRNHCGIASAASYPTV

In the case of `Cc1cc(O)cc(C)c1C[C@H](NC(=O)[C@@H]1CCCN1C(=O)[C@H](CCCNC(=N)N)NC(=O)[C@H](CCCNC(=N)N)N(C)C(=O)[C@@H]1CCCN1C(=O)[C@H](CCCCN)NC(=O)[C@@H](CO)NC(=O)[C@@H](CO)NC(=O)[C@@H](CO)NC(=O)[C@H](Cc1cn(CCNC(=O)[C@H](CCCNC(=N)N)NC(=O)[C@H](CC(C)C)NC(=O)CCC(=O)O)nn1)NC(=O)CN1CCN(CC(=O)O)CCN(CC(=O)O)CCN(CC(=O)O)CC1)C(=O)N[C@H](C(=O)N[C@@H](CC(C)C)C(=O)O)C(C)(C)C`, the remaining at 1 h in data set [1] came out at 84.7%. For the same compound, the Drug uptake entry in [2] is “Active”; in data set [5], 32.3%; in data set [7], “Not Active”; in data set [9], “Not Active”. For the same compound, in data set [3], the remaining at 24 h amounted to 49.5%. Moreover, the outcome in data set [4], in data set [6] and in data set [8] was inactive. Also, the remaining at 3 h in data set [10] turned out to be 74.3%.

The term Kp denotes tissue or fluid exposure divided by exposure in the circulation. For the compound `Cc1cc(O)cc(C)c1C[C@H](NC(=O)[C@@H]1CCCN1C(=O)[C@H](CCCNC(=N)N)NC(=O)[C@H](CCCNC(=N)N)N(C)C(=O)[C@@H]1CCCN1C(=O)[C@H](CCCCN)NC(=O)[C@@H](CO)NC(=O)[C@@H](CO)NC(=O)[C@@H](CO)NC(=O)[C@H](Cc1cn(CCNC(=O)[C@H](CCCNC(=N)N)NC(=O)[C@H](CC(C)C)NC(=O)C2OC2C(=O)O)nn1)NC(=O)CN1CCN(CC(=O)O)CCN(CC(=O)O)CCN(CC(=O)O)CC1)C(=O)N[C@H](C(=O)N[C@@H](CC(C)C)C(=O)O)C(C)(C)C` (some centres not stated), the Ratio is 5 in [11]; 2 in data set [12]; 153 in [14]; 5.9 in [15]; 0.08 in data set [16]; 15 in [17]. Further, the Ratio in data set [18] is listed as 10; in data set [19] it was 5.5; in data set [20], 0.09; in data set [21] it was 38. The remaining at 1 h in data set [1] amounted to 93.6%. The Drug uptake result in data set [2] was “Active”; in data set [5] it was 27.3%; in [7], “Active”; in data set [9] it was “Active”. In addition, the remaining at 24 h in data set [3] came to 36.9%. The Kp at 4 h in [13] was found to be 337. The result in data set [4], in [6] and in data set [8] was Active. For the same compound, the remaining at 3 h in data set [10] is 65.6%.

Take `Cc1cc(C)c(C(=O)OCC(=O)[C@H](CCCCNC(=O)CNC(=O)[C@@H](CO)NC(=O)[C@@H](CO)NC(=O)[C@@H](CO)NC(=O)Cn2cc(C[C@H](NC(=O)CN3CCN(CC(=O)O)CCN(CC(=O)O)CCN(CC(=O)O)CC3)C(=O)N[C@H](CO)C(=O)N[C@H](CO)C(=O)N[C@H](CO)C(=O)N[C@@H](CCCCN)C(=O)N3CCC[C@H]3C(=O)N(C)[C@@H](CCCNC(=N)N)C(=O)N[C@@H](CCCNC(=N)N)C(=O)N3CCC[C@H]3C(=O)N[C@@H](Cc3c(C)cc(O)cc3C)C(=O)N[C@H](C(=O)N[C@@H](CC(C)C)C(=O)O)C(C)(C)C)nn2)NC(=O)[C@H](Cc2ccccc2)NC(=O)OCc2ccccc2)c(C)c1`: the Ratio worked out at 0.5 in data set [11]; 2 in data set [12]; 16 in [14]; 0.6 in [15]; 0.15 in data set [16]; 2.2 in [17]. In addition, the Ratio was 2.6 in data set [18], 1.9 in [19], 0.09 in data set [20] and 9 in data set [21]. In data set [13], the concentration ratio (Kp) at 4 h was determined as 6.5.
